Source: PMC6791425 (Oncoimmunology, 2019)

What was measured:
[1] = target: PSMA expressed on LNCaP cells (Homo sapiens, UniProt Q04609); test: competitive cell-binding assay with PSMA-positive LNCaP cells
[2] = biodistribution analysis in LNCaP tumor-bearing mice; type: in vivo, NMRI nu/nu mice; details: high molar activity, approximately 10 MBq
How it was run: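 Mice bearing LNCaP tumours (100–500 mm3) were injected with approximately 10 MBq of the 68Ga-labelled test compound, giving groups at high molar activity (low peptide amount) and low molar activity (high peptide amount). Organ distribution was determined in three mice per condition. Labelling was done at pH 4.2, 98°C, for 10 min in HEPES.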

Sequence of PSMA expressed on LNCaP cells (Q04609 whole entry): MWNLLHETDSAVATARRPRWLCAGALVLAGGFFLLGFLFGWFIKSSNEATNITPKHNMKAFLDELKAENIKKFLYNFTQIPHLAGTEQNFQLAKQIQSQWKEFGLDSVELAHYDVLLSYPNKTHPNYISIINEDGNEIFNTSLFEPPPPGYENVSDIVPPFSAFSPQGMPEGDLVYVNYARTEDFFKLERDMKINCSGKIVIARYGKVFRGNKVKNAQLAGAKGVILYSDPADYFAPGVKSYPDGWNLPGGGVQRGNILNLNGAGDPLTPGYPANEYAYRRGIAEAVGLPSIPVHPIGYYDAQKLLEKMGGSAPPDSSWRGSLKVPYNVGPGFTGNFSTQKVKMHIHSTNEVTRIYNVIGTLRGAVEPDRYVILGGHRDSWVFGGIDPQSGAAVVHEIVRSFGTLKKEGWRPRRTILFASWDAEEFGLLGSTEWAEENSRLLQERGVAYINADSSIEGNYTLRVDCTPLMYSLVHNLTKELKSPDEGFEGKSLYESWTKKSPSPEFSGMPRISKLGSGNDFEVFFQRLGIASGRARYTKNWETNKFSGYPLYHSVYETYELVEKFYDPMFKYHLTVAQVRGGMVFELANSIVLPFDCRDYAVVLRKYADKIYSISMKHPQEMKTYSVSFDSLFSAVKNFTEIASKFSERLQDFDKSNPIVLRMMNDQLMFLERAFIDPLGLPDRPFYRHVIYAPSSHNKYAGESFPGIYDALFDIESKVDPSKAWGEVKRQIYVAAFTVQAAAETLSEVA

Structure (SMILES)	IC50 [1] [nM]	Tumor ([2]; LNCaP tumor)	Adrenals [2]	BAT [2]	Blood [2]	Brain [2]	Femur [2]	Heart [2]	Kidneys [2]	Liver [2]	Lung [2]	Muscle [2]	Pancreas [2]	Ratio tumor/muscle [2]	Skin [2]	Spleen [2]	Subm. gl. [2]	Testes [2]	WAT [2]
O=C(O)CCc1ccc(O)c(CN(CCN(CC(=O)O)Cc2cc(CCC(=O)NCCCCCC(=O)NCCCC[C@H](NC(=O)N[C@@H](CCC(=O)O)C(=O)O)C(=O)O)ccc2O)CC(=O)O)c1 [PSMA-11]	14.8 ± 1.2																		
O=C([O-])CN(CCN(CC(=O)[O-])Cc1cc(CCC(=O)NCCCCCC(=O)NCCCC[C@H](NC(=O)N[C@@H](CCC(=O)O)C(=O)O)C(=O)O)ccc1[O-])Cc1cc(CCC(=O)O)ccc1[O-].[68Ga+3].[OH3+] [[^68Ga]Ga-PSMA-11]		2.99 SUV (g/g)	3.11 SUV (g/g)	0.10 SUV (g/g)	0.06 SUV (g/g)	0.01 SUV (g/g)	0.04 SUV (g/g)	0.09 SUV (g/g)	50.79 SUV (g/g)	0.11 SUV (g/g)	0.45 SUV (g/g)	0.04 SUV (g/g)	0.29 SUV (g/g)	70.87	0.09 SUV (g/g)	1.53 SUV (g/g)	0.29 SUV (g/g)	0.22 SUV (g/g)	0.33 SUV (g/g)
